Measurements from PMC4203513 (Autophagy, 2014).
Entries after “also recorded” stand apart in the source; their conditions may differ. Read-outs that look alike come from different tables or passages of the source.

Tests used:
newly diagnosed GB = details: radiation and carmustine with or without CQ; cited from earlier work
[1] = tested on: autophagic vacuoles in peripheral blood mononuclear cells; assay: Electron microscopy scoring of autophagic vacuoles in PBMC; format: in vivo, human
How it was run: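 PBMC were fixed in 2% glutaraldehyde and held at 4 °C. Micrographs at 10,000–12,000× covered 20–25 mononuclear cells per sample, from multiple fields. Two blinded scorers counted AV by morphological criteria, excluding mitochondria-like structures, and their counts were averaged. A mixed-effects model used time (baseline, week 3, week 9) and a random subject effect.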

[2] = Population pharmacokinetics of HCQ in whole blood; format: in vivo, human
[3] = tested on: patients with newly diagnosed glioblastoma; format: in vivo, human
[4] = tested on: autophagic vacuoles in peripheral blood mononuclear cells; assay: PK-PD analysis; format: in vivo, human; details: at 9 wk
[5] = tested on: patients with newly diagnosed glioblastoma; assay: Phase II adverse events related to study drug; format: in vivo, human
[6] = tested on: newly diagnosed glioblastoma; details: phase III trial, RT plus concomitant and adjuvant TMZ; cited from earlier work
[7] = HCQ 800 mg/d with RT + TMZ, during chemoradiation
[8] = phase II, n = 76, HCQ + RT + TMZ

CCN(CC)CCCC(C)Nc1ccnc2cc(Cl)ccc12 (stereo not shown) [CQ, Chloroquine]
median overall survival (newly diagnosed GB): trend toward increased median overall survival

CCN(CCO)CCCC(C)Nc1ccnc2cc(Cl)ccc12 (stereo not shown) [HCQ, hydroxychloroquine]
increase in mean autophagic vacuole count (mixed-effects model) ([1]; all patients (n = 40), P = 0.041): 0.075 per wk
treatment-associated increase in AV diameter ([1]; one patient, 800 mg HCQ cohort): 2.5 fold
treatment-associated increase in AV perimeter ([1]; one patient, 800 mg HCQ cohort): 10 fold
treatment-associated increase in percent of cytoplasm involved by AV ([1]; one patient, 800 mg HCQ cohort): 9 fold
relationship of HCQ exposure / whole blood concentration to dose ([2]; HCQ 200 to 800 mg/d): dose-proportional relationship; also recorded: dose-proportional and sustained exposure
time-dependent trend of HCQ concentrations in whole blood ([2]; groups of patients receiving the same dose): did not show a significant time-dependent trend
mean tlag (individual estimates) ([2]; individual PK parameter estimates derived from the population model, range 0.97 to 1.25): 1.06 h
mean V/F (individual estimates) ([2]; individual PK parameter estimates derived from the population model, range 26 to 5483): 483.96 L
V2/F (individual estimates) ([2]; individual PK parameter estimates derived from the population model, range 558 to 2208): 963 L
dose-limiting toxicities (DLTs) ([3]; HCQ 200 mg/d with RT + TMZ): no dose-limiting toxicities
dose-limiting toxicities (DLTs) ([3]; HCQ 400 mg/d with RT + TMZ): no dose-limiting toxicities; also recorded: no further DLTs were observed
dose-limiting toxicities (DLTs) ([3]; HCQ 600 mg/d with RT + TMZ, 3 patients): no DLTs
dose-limiting toxicity ([3]; HCQ 800 mg/d with RT + TMZ): early and severe myelosuppression; also recorded: dose-limiting myelosuppression
subjects with Grade 3 and 4 neutropenia and thrombocytopenia ([3]; HCQ 800 mg/d with RT + TMZ): 3/3
patients with grade 4 neutropenia [3, 7]: 2/3
patients with grade 4 thrombocytopenia [3, 7]: 3/3
other grade 2 toxicities common to all dose levels ([3]; HCQ 200 to 800 mg/d with RT + TMZ): nausea, fatigue, constipation, and diarrhea
maximum tolerated dose (MTD) of HCQ ([3]; oral daily, in combination with RT and concurrent and adjuvant TMZ): 600 mg/day
PK-PD correlation in PBMC [4]: not significant
patients off treatment due to toxicity ([5]; phase I and II patients, RT + TMZ + HCQ): 3%
Abdominal pain, Grade 3 [5, 8]: 1 (1) number of patients (%)
Abdominal pain, Total (grade 3 and 4) [5, 8]: 1 (1) number of patients (%)
Alanine aminotransferase increased, Grade 3 [5, 8]: 2 (3) number of patients (%)
Alanine aminotransferase increased, Total (grade 3 and 4) [5, 8]: 2 (3) number of patients (%)
Blood bilirubin increased, Total (grade 3 and 4) [5, 8]: 1 (1) number of patients (%)
Constipation, Grade 4 [5, 8]: 1 (1) number of patients (%)
Constipation, Total (grade 3 and 4) [5, 8]: 1 (1) number of patients (%)
Eye disorders, Grade 3 [5, 8]: 1 (1) number of patients (%)
Eye disorders, Total (grade 3 and 4) [5, 8]: 1 (1) number of patients (%)
Fatigue, Grade 3 [5, 8]: 1 (1) number of patients (%)
Fatigue, Total (grade 3 and 4) [5, 8]: 1 (1) number of patients (%)
Neutrophil count decreased, Grade 3 [5, 8]: 3 (4) number of patients (%)

Cn1nnc2c(C(N)=O)ncn2c1=O [TMZ, temozolomide]
failure rate (death) [6]: 0.6 per person-year of follow-up
